# Data taken from ChEMBL document CHEMBL4229344 (Eur J Med Chem, 2018).
# Calls of active or inactive are those of the source. The calls are words filed in the database; no cut-off is given here.
# Legend:
# [1] = biological target: Bone morphogenetic protein receptor type-1B (Homo sapiens) (UniProt O00238); assay: Binding affinity to wild-type human partial length BMPR1B (D178 to L502 residues) expressed in mammalian expression system assessed as residual binding level at 1 uM by Kinomescan method relative to control
# Summary of the method: (§1)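 Single-concentration KINOMEscan (DiscoverX) binding screen at 1 μM against a panel of 468 purified kinases and mutants. The read-out is binding relative to control.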
# [2] = tested on: Serine/threonine-protein kinase B-raf (Homo sapiens), P15056 [V600E]; assay: Binding affinity to human partial length BRAF V600E mutant (S429 to E741 residues) expressed in mammalian expression system assessed as residual binding level at 1 uM by Kinomescan method relative to control
# Summary of the method: (§2)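 Kinome-wide single-concentration binding screen (KINOMEscan) at 1 μM against a panel of 468 purified kinases and mutants. Read-out is relative binding of each kinase compared with control. Selectivity across the panel was summarised as an S(10) score.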
# [3] = biological target: Cyclin-dependent kinase 9 (Homo sapiens) (UniProt P50750); assay: Binding affinity to wild-type human full length CDK9 (M1 to F372 residues) expressed in bacterial expression system assessed as residual binding level at 1 uM by Kinomescan method relative to control
# Summary of the method: (§3)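 Single-concentration (1 μM) competition-binding screen run by KINOMEscan against a panel of 468 purified kinases and mutants. The read-out is the relative binding activity of the test compound to each kinase.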
# [4] = biological target: Casein kinase II subunit alpha (Homo sapiens) (UniProt P68400); assay: Binding affinity to wild-type human full length CSNK2A1 (M1 to Q391 residues) expressed in mammalian expression system assessed as residual binding level at 1 uM by Kinomescan method relative to control; summary of the method: as §3
# [5] = tested on: Receptor-type tyrosine-protein kinase FLT3 (Homo sapiens), P36888 [D835Y]; assay: Binding affinity to human partial length FLT3 D835Y mutant (Q580 to Y969 residues) expressed in bacterial expression system assessed as residual binding level at 1 uM by Kinomescan method relative to control; summary of the method: as §2
# [6] = biological target: Serine/threonine-protein kinase ICK (Homo sapiens) (UniProt Q9UPZ9); assay: Binding affinity to wild-type human partial length ICK (M1 to P314 residues) expressed in mammalian expression system assessed as residual binding level at 1 uM by Kinomescan method relative to control
# [7] = biological target: Inhibitor of nuclear factor kappa-B kinase subunit beta (Homo sapiens) (UniProt O14920); assay: Binding affinity to wild-type human full length IKK-beta (M1 to S756 residues) expressed in mammalian expression system assessed as residual binding level at 1 uM by Kinomescan method relative to control; summary of the method: as §3
# [8] = biological target: Interleukin-1 receptor-associated kinase 1 (Homo sapiens) (UniProt P51617); assay: Binding affinity to wild-type human partial length IRAK1 (R194 to S712 residues) expressed in mammalian expression system assessed as residual binding level at 1 uM by Kinomescan method relative to control
# [9] = biological target: Serine/threonine-protein kinase LATS2 (Homo sapiens) (UniProt Q9NRM7); assay: Binding affinity to wild-type human partial length LATS2 (Q641 to V1088 residues) expressed in mammalian expression system assessed as residual binding level at 1 uM by Kinomescan method relative to control
# [10] = biological target: Tyrosine-protein kinase Lyn (Homo sapiens) (UniProt P07948); assay: Binding affinity to wild-type human partial length LYN (C219 to Q511 residues) expressed in bacterial expression system assessed as residual binding level at 1 uM by Kinomescan method relative to control
# [11] = biological target: Mitogen-activated protein kinase kinase kinase 3 (Homo sapiens) (UniProt Q99759); assay: Binding affinity to wild-type human partial length MAP3K3 (E320 to Y626 residues) expressed in mammalian expression system assessed as residual binding level at 1 uM by Kinomescan method relative to control
# [12] = biological target: MAP kinase-interacting serine/threonine-protein kinase 1 (Homo sapiens) (UniProt Q9BUB5); assay: Binding affinity to wild-type human full length MKNK1 (M1 to L424 residues) expressed in mammalian expression system assessed as residual binding level at 1 uM by Kinomescan method relative to control; summary of the method: as §1
# [13] = biological target: Serine/threonine-protein kinase MRCK beta (Homo sapiens) (UniProt Q9Y5S2); assay: Binding affinity to wild-type human partial length MRCKB (L56 to S417 residues) expressed in bacterial expression system assessed as residual binding level at 1 uM by Kinomescan method relative to control
# [14] = biological target: Serine/threonine-protein kinase 4 (Homo sapiens) (UniProt Q13043); assay: Binding affinity to wild-type human full length MST1 (M1 to F487 residues) expressed in bacterial expression system assessed as residual binding level at 1 uM by Kinomescan method relative to control
# Summary of the method: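 KINOMEscan competition binding against 468 purified kinases/mutants, test compound at 1 µM; residual binding relative to control.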
# [15] = biological target: Ribosomal protein S6 kinase alpha-6 (Homo sapiens) (UniProt Q9UK32); assay: Binding affinity to wild-type human partial length C-terminal RSK4 kinase domain 2 (I401 to Y711 residues) expressed in bacterial expression system assessed as residual binding level at 1 uM by Kinomescan method relative to control
# [16] = biological target: Proto-oncogene tyrosine-protein kinase Src (Homo sapiens) (UniProt P12931); assay: Binding affinity to wild-type human partial length SRC (L240 to L536 residues) expressed in bacterial expression system assessed as residual binding level at 1 uM by Kinomescan method relative to control
# [17] = AUC (0 to infinity) in Sprague-Dawley rat at 10 mg/kg, po; type: ADME, organism-based; design: dose 10 mg/kg, route oral, time infinity; settings: in vivo
# Summary of the method: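 Male Sprague-Dawley rats (6–8 weeks) fasted overnight, dosed IV or orally; compound dissolved in 5% DMSO/40% PEG400/55% saline (dosing solution 1 mg/mL). Blood (~0.2 mL) from jugular vein into heparin; IV sampling 1 min–8 h, oral 5 min–24 h. Plasma separated by centrifugation at 2–8 °C, stored at −80 °C until analysis.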
# [18] = biological target: Platelet-derived growth factor receptor alpha (Homo sapiens, UniProt P16234); assay: Inhibition of PDGFRalpha in human EOL-1 cells assessed as decrease in STAT5 phosphorylation at Y694 residue up to 300 nM after 2 hrs by Western blot analysis; type: cell-based
# NCI-H1703 = assay: Cell cycle arrest in human NCI-H1703 cells assessed as accumulation at G0/G1 phase after 72 hrs by propidium iodide/RNase staining-based flow cytometric analysis; type: functional
# Summary of the method: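 Cells treated with compound or DMSO for the stated periods, fixed overnight in 70% cold ethanol at −20 °C, stained with PI/RNase buffer, then analysed by flow cytometry for cell-cycle distribution. For NCI-H1703 stimulation, PDGF AA was used at 100 ng/mL.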
# EOL1 = assay: Induction of apoptosis in human EOL-1 cells assessed as cleaved caspase3 expression level at 3 to 100 nM after 24 hrs by Western blot analysis; type: functional, cell-based
# Summary of the method: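 Cells exposed to compound or DMSO for the stated periods, then lysed and immunoblotted for PARP and caspase-3 cleavage, with β-actin as loading control. NCI-H1703 stimulation used PDGF AA at 100 ng/mL.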
# Sequence of Serine/threonine-protein kinase B-raf (Homo sapiens), P15056 [V600E] (P15056 whole entry V600E, the tested form may be a part): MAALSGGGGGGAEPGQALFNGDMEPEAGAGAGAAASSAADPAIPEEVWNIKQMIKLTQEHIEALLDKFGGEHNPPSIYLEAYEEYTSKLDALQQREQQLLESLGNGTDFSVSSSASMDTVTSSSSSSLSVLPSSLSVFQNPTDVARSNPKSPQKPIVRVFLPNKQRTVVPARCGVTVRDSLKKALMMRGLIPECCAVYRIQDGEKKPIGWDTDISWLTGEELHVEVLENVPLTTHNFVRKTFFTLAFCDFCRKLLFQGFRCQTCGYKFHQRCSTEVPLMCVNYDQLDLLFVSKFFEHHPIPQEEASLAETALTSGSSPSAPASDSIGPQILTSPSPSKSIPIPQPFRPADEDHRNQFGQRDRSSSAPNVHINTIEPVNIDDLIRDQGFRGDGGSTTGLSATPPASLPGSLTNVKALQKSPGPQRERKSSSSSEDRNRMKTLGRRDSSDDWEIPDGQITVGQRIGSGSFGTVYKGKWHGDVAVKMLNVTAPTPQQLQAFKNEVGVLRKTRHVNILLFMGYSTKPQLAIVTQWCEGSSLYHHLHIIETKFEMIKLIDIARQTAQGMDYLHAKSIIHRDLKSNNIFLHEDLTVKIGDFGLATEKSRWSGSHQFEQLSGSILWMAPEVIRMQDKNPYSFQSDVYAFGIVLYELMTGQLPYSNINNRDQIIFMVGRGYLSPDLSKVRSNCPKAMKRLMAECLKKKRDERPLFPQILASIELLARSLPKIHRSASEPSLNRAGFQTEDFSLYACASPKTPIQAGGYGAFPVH
# Sequence of Bone morphogenetic protein receptor type-1B (Homo sapiens) (O00238 whole entry, the tested form may be a part): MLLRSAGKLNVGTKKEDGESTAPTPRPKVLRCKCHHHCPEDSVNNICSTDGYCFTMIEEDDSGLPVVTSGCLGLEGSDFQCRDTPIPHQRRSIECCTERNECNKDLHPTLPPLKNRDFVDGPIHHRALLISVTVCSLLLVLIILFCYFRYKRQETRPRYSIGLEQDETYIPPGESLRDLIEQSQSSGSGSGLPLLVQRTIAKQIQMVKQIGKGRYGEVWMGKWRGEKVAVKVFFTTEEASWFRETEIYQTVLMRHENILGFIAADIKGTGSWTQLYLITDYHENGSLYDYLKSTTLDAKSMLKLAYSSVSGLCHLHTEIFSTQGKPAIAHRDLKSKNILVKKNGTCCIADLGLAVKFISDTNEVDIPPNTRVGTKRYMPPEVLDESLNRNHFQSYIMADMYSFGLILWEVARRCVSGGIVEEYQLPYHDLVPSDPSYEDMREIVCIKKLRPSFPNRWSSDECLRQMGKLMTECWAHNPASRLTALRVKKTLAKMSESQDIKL
# Sequence of Mitogen-activated protein kinase kinase kinase 3 (Homo sapiens) (Q99759 whole entry, the tested form may be a part): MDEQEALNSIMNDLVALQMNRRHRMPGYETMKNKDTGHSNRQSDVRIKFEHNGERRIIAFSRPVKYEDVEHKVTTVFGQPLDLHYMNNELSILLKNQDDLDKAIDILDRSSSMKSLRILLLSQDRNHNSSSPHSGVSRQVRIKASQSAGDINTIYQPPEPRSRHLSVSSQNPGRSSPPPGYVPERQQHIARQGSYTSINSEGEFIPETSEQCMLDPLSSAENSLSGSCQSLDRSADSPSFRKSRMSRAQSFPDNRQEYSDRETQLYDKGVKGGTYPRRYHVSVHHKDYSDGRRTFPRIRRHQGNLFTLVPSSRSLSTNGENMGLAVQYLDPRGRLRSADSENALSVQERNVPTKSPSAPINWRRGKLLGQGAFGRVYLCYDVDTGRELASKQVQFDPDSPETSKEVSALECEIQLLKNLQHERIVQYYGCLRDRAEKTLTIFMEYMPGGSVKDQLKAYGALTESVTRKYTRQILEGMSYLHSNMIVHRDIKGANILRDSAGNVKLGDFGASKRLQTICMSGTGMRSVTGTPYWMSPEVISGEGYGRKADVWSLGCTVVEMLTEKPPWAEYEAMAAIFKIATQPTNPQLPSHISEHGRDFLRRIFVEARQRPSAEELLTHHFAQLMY
# Sequence of Inhibitor of nuclear factor kappa-B kinase subunit beta (Homo sapiens) (O14920 whole entry, the tested form may be a part): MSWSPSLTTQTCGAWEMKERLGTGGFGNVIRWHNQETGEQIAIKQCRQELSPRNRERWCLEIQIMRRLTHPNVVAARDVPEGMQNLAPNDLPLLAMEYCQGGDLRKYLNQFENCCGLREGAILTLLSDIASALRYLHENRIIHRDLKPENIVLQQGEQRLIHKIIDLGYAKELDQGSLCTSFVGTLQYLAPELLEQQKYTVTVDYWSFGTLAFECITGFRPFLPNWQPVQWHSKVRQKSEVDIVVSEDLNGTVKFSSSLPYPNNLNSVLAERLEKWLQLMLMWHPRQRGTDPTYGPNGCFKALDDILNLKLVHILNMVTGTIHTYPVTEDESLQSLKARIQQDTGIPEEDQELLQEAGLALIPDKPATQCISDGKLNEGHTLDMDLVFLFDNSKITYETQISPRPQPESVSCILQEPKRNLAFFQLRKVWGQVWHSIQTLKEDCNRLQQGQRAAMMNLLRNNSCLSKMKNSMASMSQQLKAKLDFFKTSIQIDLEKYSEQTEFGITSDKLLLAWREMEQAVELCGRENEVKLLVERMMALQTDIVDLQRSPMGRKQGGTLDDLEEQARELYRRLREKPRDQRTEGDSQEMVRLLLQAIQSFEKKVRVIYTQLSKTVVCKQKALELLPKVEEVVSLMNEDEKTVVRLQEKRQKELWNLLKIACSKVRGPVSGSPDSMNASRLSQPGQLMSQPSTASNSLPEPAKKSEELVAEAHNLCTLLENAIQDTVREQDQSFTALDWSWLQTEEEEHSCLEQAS
# Sequence of Platelet-derived growth factor receptor alpha (P16234 whole entry): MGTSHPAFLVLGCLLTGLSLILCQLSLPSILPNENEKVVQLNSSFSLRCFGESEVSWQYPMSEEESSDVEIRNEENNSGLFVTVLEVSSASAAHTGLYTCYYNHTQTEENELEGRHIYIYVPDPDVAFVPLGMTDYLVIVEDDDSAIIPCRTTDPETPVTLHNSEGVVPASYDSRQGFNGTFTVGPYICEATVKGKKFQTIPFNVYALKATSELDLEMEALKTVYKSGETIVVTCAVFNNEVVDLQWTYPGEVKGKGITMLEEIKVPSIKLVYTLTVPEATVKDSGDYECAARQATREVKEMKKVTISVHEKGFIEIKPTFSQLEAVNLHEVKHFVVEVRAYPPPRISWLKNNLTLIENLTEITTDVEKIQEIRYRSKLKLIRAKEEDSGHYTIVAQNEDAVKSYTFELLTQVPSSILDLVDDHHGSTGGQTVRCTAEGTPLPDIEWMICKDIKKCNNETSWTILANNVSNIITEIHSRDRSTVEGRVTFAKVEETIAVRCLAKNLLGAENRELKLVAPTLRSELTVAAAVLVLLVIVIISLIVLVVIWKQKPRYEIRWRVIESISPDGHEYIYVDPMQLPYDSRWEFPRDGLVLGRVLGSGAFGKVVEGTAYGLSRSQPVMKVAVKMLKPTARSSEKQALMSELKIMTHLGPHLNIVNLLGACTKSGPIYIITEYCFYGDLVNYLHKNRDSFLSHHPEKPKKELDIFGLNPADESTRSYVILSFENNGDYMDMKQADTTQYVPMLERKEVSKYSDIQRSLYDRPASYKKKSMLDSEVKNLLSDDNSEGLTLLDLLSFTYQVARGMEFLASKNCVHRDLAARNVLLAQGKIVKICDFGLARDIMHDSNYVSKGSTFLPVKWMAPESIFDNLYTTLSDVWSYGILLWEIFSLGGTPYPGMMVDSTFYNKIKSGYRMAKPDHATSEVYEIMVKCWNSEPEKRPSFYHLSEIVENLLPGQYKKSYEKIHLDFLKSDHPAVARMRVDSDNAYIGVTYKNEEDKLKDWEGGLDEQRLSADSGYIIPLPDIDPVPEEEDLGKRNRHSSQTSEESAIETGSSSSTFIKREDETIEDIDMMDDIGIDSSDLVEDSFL
# Sequence of Serine/threonine-protein kinase LATS2 (Homo sapiens) (Q9NRM7 whole entry, the tested form may be a part): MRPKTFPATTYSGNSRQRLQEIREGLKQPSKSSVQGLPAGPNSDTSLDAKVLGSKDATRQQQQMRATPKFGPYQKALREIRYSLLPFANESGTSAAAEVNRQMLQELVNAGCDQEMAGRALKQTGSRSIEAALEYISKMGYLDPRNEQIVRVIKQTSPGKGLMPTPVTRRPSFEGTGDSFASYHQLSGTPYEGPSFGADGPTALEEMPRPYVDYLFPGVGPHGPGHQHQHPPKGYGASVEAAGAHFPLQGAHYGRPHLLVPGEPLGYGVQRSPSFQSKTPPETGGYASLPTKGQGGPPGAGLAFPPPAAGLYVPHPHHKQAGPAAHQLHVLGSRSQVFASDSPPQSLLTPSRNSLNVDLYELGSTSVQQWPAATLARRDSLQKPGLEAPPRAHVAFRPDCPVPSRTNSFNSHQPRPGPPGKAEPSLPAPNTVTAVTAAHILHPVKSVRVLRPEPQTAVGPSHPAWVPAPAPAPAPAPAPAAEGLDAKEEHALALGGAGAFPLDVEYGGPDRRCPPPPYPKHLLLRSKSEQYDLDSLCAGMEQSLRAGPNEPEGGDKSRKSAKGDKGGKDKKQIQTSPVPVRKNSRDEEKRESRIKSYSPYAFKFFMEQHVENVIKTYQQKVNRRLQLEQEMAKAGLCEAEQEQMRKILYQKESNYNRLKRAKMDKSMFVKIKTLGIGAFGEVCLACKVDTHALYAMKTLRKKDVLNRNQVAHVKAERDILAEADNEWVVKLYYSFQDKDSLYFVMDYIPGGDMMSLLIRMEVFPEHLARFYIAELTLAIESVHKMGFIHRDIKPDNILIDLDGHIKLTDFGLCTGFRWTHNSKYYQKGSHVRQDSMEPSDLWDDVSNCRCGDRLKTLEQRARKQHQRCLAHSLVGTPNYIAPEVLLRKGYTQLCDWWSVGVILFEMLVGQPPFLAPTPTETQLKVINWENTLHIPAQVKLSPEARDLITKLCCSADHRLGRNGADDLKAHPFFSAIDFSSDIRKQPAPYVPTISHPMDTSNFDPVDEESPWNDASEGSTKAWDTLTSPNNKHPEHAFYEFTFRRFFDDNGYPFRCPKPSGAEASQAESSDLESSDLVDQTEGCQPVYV
compound,measurement,setting,value
Cc1ccc(NC(=O)c2ccc(CN(CCN(C)C)C(=O)c3cccnc3)cc2)cc1Nc1nccc(-c2cccnc2)n1,Activity,[1],95%
same,Activity,[2],49%
same,Activity,[3],100%
same,Activity,[4],81%
same,Activity,[5],95%
same,Activity,[6],100%
same,Activity,[7],96%
same,Activity,[8],98%
same,Activity,[9],100%
same,Activity,[10],97%
same,Activity,[11],86%
same,Activity,[12],100%
same,Activity,[13],99%
same,Activity,[14],79%
same,Activity,[15],100%
same,Activity,[16],100%
same,AUC(0-inf),[17],115 ng·h/mL
same,inhibition,[18],Active
same,Activity,NCI-H1703,Dose-dependent effect
same,Activity,EOL1,Active
